Assay [1] deals with Rattus norvegicus. The assay can be described thus: Antianaphylactic activity in iv dosed male Sprague-Dawley rat assessed as inhibition of egg albumin/Bordetella pertussis-induced passive cutaneous anaphylaxis reaction. The assay is classed as functional. To be noted: read-out: ID50 (the source's name). Summed up: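 Sera from rats sensitized with im egg albumin plus ip sterilized B. pertussis (collected day 12) were diluted fourfold and injected intradermally into dorsal skin of 8-week rats (~280 g). At 72 h, rats received iv egg albumin 5 mg plus Evans blue 10 mg. Drug in saline or PEG 400 was given iv immediately before challenge. Dye-leakage area (mm2) was read at 30 min. ID50 by least squares on log dose, with 95% confidence limits.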

Assay [2] has as its system Rattus norvegicus. The assay can be described thus: Antianaphylactic activity in po dosed male Sprague-Dawley rat assessed as inhibition of egg albumin/Bordetella pertussis-induced passive cutaneous anaphylaxis reaction. The class given is functional. To be noted: read-out: ID50 (the source's name). The method, boiled down: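 Homologous rat PCA used 72-h skin sensitization with fourfold-diluted anti-egg albumin serum, raised with B. pertussis adjuvant, in 8-week rats (~280 g). Drug was suspended in 3% gum arabic and given orally 5 min before iv challenge with egg albumin 5 mg plus Evans blue 10 mg. Dye-leakage area (mm2) was measured after 30 min. ID50 by least squares on log dose vs area, with 95% confidence limits.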

As for `CCc1ccc2occ(-c3nnnn3[C@@H]3O[C@H](C(=O)[O-])[C@@H](O)[C@H](O)[C@H]3O)c(=O)c2c1.[Na+]`, in the assay with Rattus norvegicus [1], the ED50 was above 20 mg/kg.

As for `CCc1ccc2occ(-c3nnn[nH]3)c(=O)c2c1`, the ED50 with Rattus norvegicus [2] was found to be 5.9 mg/kg; in the assay on Rattus norvegicus [1], 0.25 mg/kg.

`CC(O)c1ccc2occ(-c3nnn[nH]3)c(=O)c2c1` (stereo not given): the ED50 in the assay on Rattus norvegicus [2] was determined as 13.4 mg/kg; in the assay on Rattus norvegicus [1], 0.56 mg/kg.

As to `CC(=O)c1ccc2occ(-c3nnn[nH]3)c(=O)c2c1`, the ED50 in the assay with Rattus norvegicus [2] was found to be 6.6 mg/kg; in the assay with Rattus norvegicus [1], 0.24 mg/kg.

Turning to `O=c1c(-c2nnn[nH]2)coc2ccc(CCO)cc12`, the ED50 is above 20 mg/kg in the assay on Rattus norvegicus [2] and 0.21 mg/kg with Rattus norvegicus [1].

As for `O=c1c(-c2nnn[nH]2)coc2ccc(C(O)CO)cc12` (stereo not given), the ED50 in the assay on Rattus norvegicus [2] was above 20 mg/kg; in the assay on Rattus norvegicus [1], 0.57 mg/kg.

Consider `CCc1ccc(O)c(C(=O)O)c1`, for which the ED50 in the assay with Rattus norvegicus [1] was above 20 mg/kg.

For the compound `O=C(O)Cc1ccc(O)c(C(=O)O)c1`, the ED50 with Rattus norvegicus [1] was above 20 mg/kg.

In the case of `CC(=O)OC(C)c1ccc2occ(-c3nnn[nH]3)c(=O)c2c1` (stereo not given), the ED50 in the assay on Rattus norvegicus [2] is above 20 mg/kg.

Take `CCC(O)c1ccc2occ(-c3nnn[nH]3)c(=O)c2c1` (stereo not given): the figures for the ED50 in the assay on Rattus norvegicus [2] and with Rattus norvegicus [1] were above 20 mg/kg and 0.3 mg/kg, respectively.

Take `CCCC(O)c1ccc2occ(-c3nnn[nH]3)c(=O)c2c1` (stereo not given): the ED50 with Rattus norvegicus [1] is 1.07 mg/kg.

`CC(C)(O)c1ccc2occ(-c3nnn[nH]3)c(=O)c2c1`: the ED50 with Rattus norvegicus [1] came to 1.13 mg/kg.

As for `CCC(=O)c1ccc2occ(-c3nnn[nH]3)c(=O)c2c1`, the ED50 with Rattus norvegicus [1] is 0.29 mg/kg.

Consider `O=Cc1ccc2occ(-c3nnn[nH]3)c(=O)c2c1`, for which the ED50 with Rattus norvegicus [2] was above 20 mg/kg; in the assay with Rattus norvegicus [1], 1.1 mg/kg.

As for `O=c1c(-c2nnn[nH]2)coc2ccc(CO)cc12`, the ED50 with Rattus norvegicus [1] was found to be 0.34 mg/kg.

`C=Cc1ccc2occ(-c3nnn[nH]3)c(=O)c2c1`: in the assay on Rattus norvegicus [1], the ED50 came out at 0.49 mg/kg.

On to `O=C([O-])c1cc(=O)c2c(OCC(O)COc3cccc4oc(C(=O)[O-])cc(=O)c34)cccc2o1.[Na+].[Na+]` [CROMOLYN SODIUM], for which the ED50 in the assay with Rattus norvegicus [2] was above 100 mg/kg; in the assay on Rattus norvegicus [1] it was 1.33 mg/kg.
